Columns and labels:
[1] = Binding affinity (Kobs) at a pH 5.0 against 50 mM phosphate buffer was determined.
Method in brief: (§1)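 Chemical hydrolysis: compound (initial 0.9–1.8 mM) in preheated 50 mM phosphate buffer, μ = 0.15, pH 5.0 or 7.4, held at 37 °C. Samples taken at intervals and analysed by HPLC; kobs and t1/2 derived.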

[2] = Hydrolysis half life at pH 7.4 against 50 mM phosphate buffer was determined.; type: ADME; method in brief: as §1
Homo sapiens = species: Homo sapiens; assay: Binding affinity (Kobs) against 80% human Serum esterase was determined
Method in brief: (§2)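 Compound dissolved in 1 vol phosphate buffer (50 mM, μ = 0.15, pH 7.4, 37 °C), then 4 vol preheated human serum added (80% serum; initial 1.4–1.7 mM); 37 °C water bath. Samples taken at intervals, deproteinized with equal volume methanol, centrifuged; supernatant dried and redissolved in mobile-phase buffer, or injected directly if labile. HPLC; kobs and t1/2 derived.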

[3] = Hydrolysis half life at pH 5.0 against 50 mM phosphate buffer was determined.; type: ADME; method in brief: as §1
Oryctolagus cuniculus = species: Oryctolagus cuniculus; assay: Binding constant (Kobs) against 10% rabbit liver homogenate was determined.; type: ADME
Method in brief: (§3)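 Rabbit liver homogenized in ~4 vol isotonic phosphate buffer pH 7.4, spun 9000g 90 min 4 °C, supernatant stored −80 °C. Compound in 1 vol isotonic buffer plus 1 vol preheated 20% homogenate (10% final; initial 1.6–1.8 mM), 37 °C. Samples methanol-deproteinized and analysed by HPLC; kobs and t1/2 derived.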

[4] = (§4) Hydrolysis half life against 10% rabbit liver homogenate was determined.; type: tissue-based; method in brief: as §3
[5] = Apparent partition coefficients was determined at a pH 7.4 by using the capacity factors of RP-HPLC.; type: physicochemical; conditions: octanol/water
Method in brief: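 Tetraester log Papp estimated from RP-HPLC capacity factors (k'); C8 reversed-phase column, mobile phase 20 mM phosphate buffer pH 6.0/methanol 30:70 v/v; value reported for pH 7.4.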

[6] = Hydrolysis half life against 80% human serum was determined.; type: ADME; method in brief: as §2
[7] = Binding affinity (Kobs) at a pH 7.4 against 50 mM phosphate buffer was determined.; method in brief: as §1
[8] = as §4; type: ADME, organism-based, Oryctolagus cuniculus; method in brief: as §3

k obs [1] | k obs (Homo sapiens) | half-life [3] | chromatographic logD [5] | half-life [6] | SMILES | half-life [2] | K obs (Oryctolagus cuniculus) | T1/2 [4] | k obs [7] | half-life [8]
0.000117 s⁻¹ | 0.000149 s⁻¹ | 1.65 h | 1.56 | 1.3 h | CC(C)(C)C(=O)OCOP(=O)(O)C(Cl)(Cl)P(=O)(OCOC(=O)C(C)(C)C)OCOC(=O)C(C)(C)C | 1.7 h | 0.65 min⁻¹ | 1.1 min | 0.000113 s⁻¹ | –
– | – | – | 7.4 | – | CC(C)(C)C(=O)OCOP(=O)(OCOC(=O)C(C)(C)C)C(Cl)(Cl)P(=O)(OCOC(=O)C(C)(C)C)OCOC(=O)C(C)(C)C | – | – | – | – | –

SMILES | k obs [1] | k obs (Homo sapiens) | half-life [3] | chromatographic logD [5] | half-life [6] | half-life [2] | K obs (Oryctolagus cuniculus) | T1/2 [4] | k obs [7] | half-life [8]
C1CCNCC1.C1CCNCC1.CC(C)(C)C(=O)OCOP(=O)(O)C(Cl)(Cl)P(=O)(O)OCOC(=O)C(C)(C)C | – | – | – | -2.13 | – | 0.783 h | 0.51 min⁻¹ | – | 1.67e-07 s⁻¹ | 0.233 h

From ChEMBL document CHEMBL1132494, “Bisphosphonate prodrugs: synthesis and in vitro evaluation of novel acyloxyalkyl esters of clodronic acid” (J Med Chem, 1999)
